Assay results as given in ChEMBL document CHEMBL2086314, “Synthesis and anticonvulsant activity of new N-Mannich bases derived from 3-(2-fluorophenyl)- and 3-(2-bromophenyl)-pyrrolidine-2,5-diones. Part II” (Bioorg Med Chem, 2012).
Calls of active or inactive are those of the source. The calls are words filed in the database; no cut-off is given here.

Legend:
Mus musculus [1] = assay: Anticonvulsant activity in CF-1 albino mouse assessed as protection from maximal electric shock-induced seizures at 300 mg/kg, ip measured after 0.5 hrs; assay type: functional, organism-based; set-up: dose 300 mg/kg
Summary of the method: (§1)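 Male CF-1 mice dosed ip at 30, 100 or 300 mg/kg, suspension in 0.5% methylcellulose/water. MES: corneal electrodes primed with electrolyte containing anaesthetic, 50 mA, 60 Hz, 0.2 s. Examined 0.5 and 4 h after dosing. Value is the minimum dose protecting half or more of the animals.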

Mus musculus [2] = assay: Neurotoxicity in CF-1 albino mouse assessed as motor impairment at 300 mg/kg, ip measured after 0.5 hrs by rotarod test; assay type: toxicity, organism-based; set-up: dose 300 mg/kg, route intraperitoneal; conditions: in vivo
Summary of the method: (§2)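 Rotarod neurotoxicity in male CF-1 mice given ip doses of 30, 100 or 300 mg/kg (0.5% methylcellulose suspension), examined 0.5 and 4 h after dosing. Impairment means failing to hold balance on the rod for 1 min. Value is the minimum dose causing toxicity in half or more of the animals; response comments are recorded.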

Mus musculus [3] = assay: Anticonvulsant activity in CF-1 albino mouse assessed as protection from maximal electric shock-induced seizures at 300 mg/kg, ip measured after 4 hrs; assay type: functional, organism-based; set-up: dose 300 mg/kg; summary of the method: as §1
Mus musculus [4] = assay: Neurotoxicity in CF-1 albino mouse assessed as motor impairment at 300 mg/kg, ip measured after 4 hrs by rotarod test; assay type: toxicity, organism-based; set-up: dose 300 mg/kg, route intraperitoneal; conditions: in vivo; summary of the method: as §2
Rattus norvegicus [5] = assay: Neurotoxicity in Sprague-Dawley rat assessed as motor impairment at 30 mg/kg, po by rotarod test; assay type: toxicity, organism-based; set-up: dose 30 mg/kg, route oral; conditions: in vivo
Summary of the method: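 Male Sprague–Dawley rats, four animals, oral 30 mg/kg in 0.5% methylcellulose/water. Motor impairment on the rotarod (failure to keep balance for 1 min) assessed alongside MES at five times from 0.25 to 4 h.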

Mus musculus [6] = assay: Anticonvulsant activity in CF-1 albino mouse assessed as protection against 6 Hz psychomotor seizure at 100 mg/kg, ip measured after 0.5 hrs; assay type: functional; conditions: route intraperitoneal
Summary of the method: (§3)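 6-Hz psychomotor seizure in male CF-1 mice, compound suspended in 0.5% methylcellulose/water, given ip (100 or 75 mg/kg). Corneal stimulation with 0.2 ms monopolar rectangular pulses at 6 Hz for 3 s, 32 mA, constant-current device. Protected if normal exploratory behaviour resumes within 10 s. Tested 0.25–4 h after dosing; value is mice protected out of four.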

Mus musculus [7] = assay: Anticonvulsant activity in CF-1 albino mouse assessed as protection against 6 Hz psychomotor seizure at 100 mg/kg, ip measured after 4 hrs; assay type: functional; conditions: route intraperitoneal; summary of the method: as §3
Rattus norvegicus [8] = assay: Anticonvulsant activity in Sprague-Dawley rat assessed as protection from maximum electric shock-induced seizures at 30 mg/kg, po measured after 0.5 hrs; assay type: functional
Summary of the method: (§4)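 Male Sprague–Dawley rats, four per group, given 30 mg/kg orally as a suspension in 0.5% methylcellulose/water. MES stimulus 150 mA, 60 Hz, 0.2 s via corneal electrodes. Tested at 0.25, 0.5, 1, 2 and 4 h; value is rats protected out of four.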

Rattus norvegicus [9] = assay: Anticonvulsant activity in Sprague-Dawley rat assessed as protection from maximum electric shock-induced seizures at 30 mg/kg, po measured after 1 hr; assay type: functional; summary of the method: as §4
Rattus norvegicus [10] = assay: Anticonvulsant activity in Sprague-Dawley rat assessed as protection from maximum electric shock-induced seizures at 30 mg/kg, po measured after 0.25 hrs; assay type: functional; summary of the method: as §4
Mus musculus [11] = assay: Anticonvulsant activity in ip dosed CF-1 albino mouse assessed as protection from maximal electric shock-induced seizures measured after 4 hrs; assay type: functional; conditions: read-out: MED; summary of the method: as §1
Rattus norvegicus [12] = assay: Anticonvulsant activity in Sprague-Dawley rat assessed as protection from maximum electric shock-induced seizures at 30 mg/kg, po measured after 2 hrs; assay type: functional; summary of the method: as §4
Rattus norvegicus [13] = assay: Anticonvulsant activity in Sprague-Dawley rat assessed as protection from maximum electric shock-induced seizures at 30 mg/kg, po measured after 4 hrs; assay type: functional; summary of the method: as §4
Mus musculus [14] = assay: Anticonvulsant activity in CF-1 albino mouse assessed as protection against 6 Hz psychomotor seizure at 100 mg/kg, ip measured after 2 hrs; assay type: functional; conditions: route intraperitoneal; summary of the method: as §3
Mus musculus [15] = assay: Anticonvulsant activity in CF-1 albino mouse assessed as protection against 6 Hz psychomotor seizure at 100 mg/kg, ip measured after 1 hr; assay type: functional; conditions: route intraperitoneal; summary of the method: as §3
Mus musculus [16] = assay: Anticonvulsant activity in CF-1 albino mouse assessed as protection against 6 Hz psychomotor seizure at 100 mg/kg, ip measured after 0.25 hrs; assay type: functional; conditions: route intraperitoneal; summary of the method: as §3
Mus musculus [17] = assay: Neurotoxicity in CF-1 albino mouse assessed as myoclonic jerks at 300 mg/kg, ip measured after 0.5 hrs by rotarod test; assay type: toxicity, organism-based; set-up: dose 300 mg/kg, route intraperitoneal; conditions: in vivo
Mus musculus [18] = assay: Anticonvulsant activity in ip dosed CF-1 albino mouse assessed as protection against subcutaneous pentylenetetrazol-induced seizures measured after 0.5 hrs; assay type: functional; conditions: read-out: MED
Summary of the method: (§5)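 scPTZ test in male CF-1 mice. Compound suspended in 0.5% methylcellulose/water, ip at 30, 100 or 300 mg/kg. Pentylenetetrazole 85 mg/kg (CD97, clonic seizures lasting at least 5 s) given subcutaneously at the test time, read at 0.5 and 4 h. Value is the minimum dose protecting half or more of the animals.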

Mus musculus [19] = assay: Neurotoxicity in ip dosed CF-1 albino mouse assessed as motor impairment measured after 0.5 hrs by rotarod test; assay type: toxicity, organism-based; conditions: in vivo; summary of the method: as §2
Mus musculus [20] = assay: Anticonvulsant activity in CF-1 albino mouse assessed as protection against subcutaneous pentylenetetrazol-induced seizures at 300 mg/kg, ip measured after 4 hrs; assay type: functional, organism-based; set-up: dose 300 mg/kg; summary of the method: as §5
Mus musculus [21] = assay: Anticonvulsant activity in CF-1 albino mouse assessed as protection against subcutaneous pentylenetetrazol-induced seizures at 300 mg/kg, ip measured after 0.5 hrs; assay type: functional, organism-based; set-up: dose 300 mg/kg; summary of the method: as §5
Rattus norvegicus [22] = assay: Anticonvulsant activity in po dosed maximum electric shock-induced Sprague-Dawley rat assessed as time of peak effect; assay type: functional
Summary of the method: (§6)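 Male Sprague–Dawley rats dosed orally (0.5% methylcellulose suspension). MES 150 mA, 60 Hz, 0.2 s; rotarod impairment is failure to keep balance for 1 min. Groups of eight, at the previously estimated time of peak effect, with doses varied until at least three points fell in the 10–90% range. ED50/TD50 with 95% confidence intervals from regression; PI = TD50/ED50.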

Rattus norvegicus [23] = assay: Anticonvulsant activity in po dosed Sprague-Dawley rat assessed as protection from maximum electric shock-induced seizures; assay type: functional; summary of the method: as §6
Mus musculus [24] = assay: Anticonvulsant activity in ip dosed CF-1 albino mouse assessed as protection from maximal electric shock-induced seizures measured after 0.5 hrs; assay type: functional; conditions: read-out: MED; summary of the method: as §1
Mus musculus [25] = assay: Anticonvulsant activity in ip dosed CF-1 albino mouse assessed as protection against subcutaneous pentylenetetrazol-induced seizures measured after 4 hrs; assay type: functional; conditions: read-out: MED; summary of the method: as §5

SMILES	Activity (Mus musculus [1])	Activity (Mus musculus [2])	Activity (Mus musculus [3])	Activity (Mus musculus [4])	minimal effective dose (Mus musculus [11])	other results
O=C1CC(c2ccccc2F)C(=O)N1CN1CCN(c2ccccc2Cl)CC1 (stereo not given)	inactive	Non-toxic	inactive	Non-toxic	–	–
O=C1CC(c2ccccc2F)C(=O)N1CN1CCN(c2cccc(Cl)c2)CC1 (racemic)	inactive	Non-toxic	inactive	Non-toxic	–	–
O=C1CC(c2ccccc2F)C(=O)N1CN1CCN(c2ccc(Cl)cc2)CC1 (racemic)	inactive	Non-toxic	–	Non-toxic	100 mg/kg	Activity (Rattus norvegicus [5]): Non-toxic; Activity (Mus musculus [6]): 50%; Activity (Mus musculus [7]): 0%; Activity (Rattus norvegicus [8]): 0%; Activity (Rattus norvegicus [9]): 0%; Activity (Rattus norvegicus [10]): 0%; Activity (Rattus norvegicus [12]): 25%; Activity (Rattus norvegicus [13]): 50%; Activity (Mus musculus [14]): 0%; Activity (Mus musculus [15]): 25%; Activity (Mus musculus [16]): 25%
O=C1CC(c2ccccc2Br)C(=O)N1CN1CCN(c2ccccc2)CC1 (racemic)	inactive	Non-toxic	–	Non-toxic	100 mg/kg	Activity (Mus musculus [6]): 0%; Activity (Mus musculus [7]): 50%; Activity (Mus musculus [14]): 75%; Activity (Mus musculus [15]): 50%; Activity (Mus musculus [16]): 25%
O=C1CC(c2ccccc2Br)C(=O)N1CN1CCN(c2ccccc2F)CC1 (racemic)	inactive	Non-toxic	inactive	Non-toxic	–	Activity (Mus musculus [6]): 25%; Activity (Mus musculus [7]): 25%; Activity (Mus musculus [14]): 25%; Activity (Mus musculus [15]): 25%; Activity (Mus musculus [16]): 0%
O=C1CC(c2ccccc2Br)C(=O)N1CN1CCN(c2ccccc2Cl)CC1 (racemic)	inactive	Non-toxic	–	Non-toxic	300 mg/kg	–
O=C1CC(c2ccccc2Br)C(=O)N1CN1CCN(c2ccc(Cl)cc2)CC1 (racemic)	inactive	Non-toxic	–	Non-toxic	300 mg/kg	–
O=C1CC(c2ccccc2Br)C(=O)N1CN1CCN(c2cccc(C(F)(F)F)c2)CC1 (racemic)	inactive	Non-toxic	–	–	300 mg/kg	–
O=C1CC(c2ccccc2F)C(=O)N1CN1CCN(c2ncccn2)CC1 (racemic)	inactive	–	–	Non-toxic	100 mg/kg	Activity (Mus musculus [17]): Toxic; minimal effective dose (Mus musculus [18]): 300 mg/kg; MTC (Mus musculus [19]): 300 mg/kg; Activity (Mus musculus [20]): inactive
O=C1CC(c2ccccc2F)C(=O)N1CN1CCN(C2CCCCC2)CC1 (racemic)	inactive	Non-toxic	inactive	Non-toxic	–	Activity (Mus musculus [21]): inactive; Activity (Mus musculus [20]): inactive
O=C1CC(c2ccccc2Br)C(=O)N1CN1CCN(C2CCCCC2)CC1 (racemic)	inactive	Non-toxic	–	Non-toxic	100 mg/kg	Activity (Rattus norvegicus [5]): Non-toxic; Activity (Rattus norvegicus [8]): 50%; Activity (Rattus norvegicus [9]): 100%; Time (Rattus norvegicus [22]): 2 h; ED50 (Rattus norvegicus [23]): < 240 mg/kg; Activity (Rattus norvegicus [10]): 50%; Activity (Rattus norvegicus [12]): 25%; Activity (Rattus norvegicus [13]): 25%; Activity (Mus musculus [21]): inactive; Activity (Mus musculus [20]): inactive
O=C1CC(c2ccccc2Br)C(=O)N1CN1CCOCC1 (racemic)	–	–	–	Non-toxic	100 mg/kg	Activity (Rattus norvegicus [5]): Non-toxic; Activity (Rattus norvegicus [8]): 0%; Activity (Rattus norvegicus [9]): 0%; minimal effective dose (Mus musculus [18]): 300 mg/kg; MTC (Mus musculus [19]): 300 mg/kg; Activity (Rattus norvegicus [10]): 0%; minimal effective dose (Mus musculus [24]): 100 mg/kg; Activity (Rattus norvegicus [12]): 0%; Activity (Rattus norvegicus [13]): 25%; Activity (Mus musculus [20]): inactive
O=C1CC(c2ccccc2F)C(=O)N1CN1CCN(c2ccccc2)CC1 (racemic)	inactive	–	–	Non-toxic	300 mg/kg	MTC (Mus musculus [19]): 300 mg/kg
O=C1CC(c2ccccc2F)C(=O)N1CN1CCN(c2ccccc2F)CC1 (racemic)	inactive	Non-toxic	inactive	Non-toxic	–	–
CCC1(C)CC(=O)NC1=O (stereo not given) [ETHOSUXIMIDE]	inactive	Non-toxic	inactive	Non-toxic	–	minimal effective dose (Mus musculus [25]): 300 mg/kg; minimal effective dose (Mus musculus [18]): 100 mg/kg
